Assay results reported in ChEMBL document CHEMBL1821721, “Probing the difference between BH3 groove of Mcl-1 and Bcl-2 protein: Implications for dual inhibitors design” (Eur J Med Chem, 2011).

Key:
[1] = target: Induced myeloid leukemia cell differentiation protein Mcl-1 (Homo sapiens, UniProt Q07820); experiment: Displacement of FAM-Bid peptide from human Mcl-1 after 30 mins by competitive fluorescence polarization assay
In short: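 Serial compound dilutions added with 0.01% Triton X-100; polarization read after 30 min. Controls were protein plus peptide, and peptide alone. Ki calculated with an FP-specific competitive binding equation.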

[2] = target: Apoptosis regulator Bcl-2 (Homo sapiens, UniProt P10415); experiment: Displacement of FAM-Bid peptide from human recombinant Bcl2 after 30 mins by competitive fluorescence polarization assay
In short: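 Bcl-2 (40 nM) preincubated with 10 nM FAM-Bid peptide (Kd 8 nM) in 100 mM potassium phosphate pH 7.5, bovine gamma globulin, 0.02% sodium azide. Serial compound dilutions added in 0.01% Triton X-100; polarization read after 30 min. Controls were protein plus peptide, and peptide alone. Ki derived from an equation developed for FP assays.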

MCF7 = experiment: Cytotoxicity in human MCF7 cells overexpressing Mcl-1after 48 hrs by MTT assay; format: functional, cell-based; settings: MCF7, 48 h
K562 = experiment: Cytotoxicity in human K562 cells overexpressing Mcl-1 after 48 hrs by MTT assay; format: functional, cell-based; settings: K562, 48 h
HL-60 = experiment: Cytotoxicity in human HL60 cells overexpressing Bcl-2 after 48 hrs by MTT assay; format: functional, cell-based; settings: HL-60, 48 h

Apoptosis regulator Bcl-2, sequence (P10415 whole entry): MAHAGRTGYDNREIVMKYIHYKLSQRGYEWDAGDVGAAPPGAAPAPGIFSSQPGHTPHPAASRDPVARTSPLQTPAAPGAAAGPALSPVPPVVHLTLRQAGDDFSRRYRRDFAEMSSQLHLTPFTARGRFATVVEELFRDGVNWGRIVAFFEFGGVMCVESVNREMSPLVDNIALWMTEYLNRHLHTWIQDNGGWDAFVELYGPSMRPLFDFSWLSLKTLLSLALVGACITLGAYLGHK
Induced myeloid leukemia cell differentiation protein Mcl-1, sequence (Q07820 whole entry): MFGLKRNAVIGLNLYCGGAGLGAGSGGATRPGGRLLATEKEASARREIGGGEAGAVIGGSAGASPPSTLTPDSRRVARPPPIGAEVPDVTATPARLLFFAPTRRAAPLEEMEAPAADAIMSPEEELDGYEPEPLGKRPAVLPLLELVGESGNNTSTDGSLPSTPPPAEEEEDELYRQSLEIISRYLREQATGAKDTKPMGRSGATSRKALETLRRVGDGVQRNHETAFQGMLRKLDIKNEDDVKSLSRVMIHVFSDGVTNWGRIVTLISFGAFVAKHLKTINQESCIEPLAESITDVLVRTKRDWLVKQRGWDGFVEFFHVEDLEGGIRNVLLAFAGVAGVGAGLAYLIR

Row | Structure (SMILES) | Ki [1] | Ki [2] | IC50 (MCF7) | IC50 (K562) | IC50 (HL-60)
1 | N#CC1=C2C(=NC1=O)c1cccc3c(Oc4ccc(-c5ccccc5)cc4)ccc2c13 |  | 308 nM |  |  | 
2 | CC(C)c1ccc(Oc2ccc3c4c(cccc24)C2=NC(=O)C(C#N)=C23)cc1 |  | 232 nM |  |  | 
3 | COc1ccccc1Oc1ccc2c3c(cccc13)C1=NC(=O)C(C#N)=C12 | 149 nM | 886 nM |  |  | 
4 | CCC(C)c1ccc(Oc2ccc3c4c(cccc24)C2=NC(=O)C(C#N)=C23)cc1 (stereo not drawn) |  |  | 20 nM | 50 nM | 40 nM

Second part, led by results:

Row | Ki [1] | Ki [2] | Structure (SMILES) | IC50 (MCF7) | IC50 (K562) | IC50 (HL-60)
5 | 174 nM | 445 nM | Cc1ccc(Oc2ccc3c4c(cccc24)C2=NC(=O)C(C#N)=C23)cc1 |  |  | 
6 | 122 nM | 304 nM | COc1ccc(Oc2ccc3c4c(cccc24)C2=NC(=O)C(C#N)=C23)cc1 | 5100 nM | 4700 nM | 1900 nM
7 | 445 nM | 6030 nM | Cc1cccc(Oc2ccc3c4c(cccc24)C2=NC(=O)C(C#N)=C23)c1 |  |  | 
8 | 213 nM | 1430 nM | Cc1ccccc1Oc1ccc2c3c(cccc13)C1=NC(=O)C(C#N)=C12 |  |  | 
9 | 375 nM | 16600 nM | COc1cccc(Oc2ccc3c4c(cccc24)C2=NC(=O)C(C#N)=C23)c1 | 6400 nM | 8300 nM | > 50000 nM
